# Test results: ChEMBL document CHEMBL4339190, “2,6-Disubstituted imidazo[2,1-b][1,3,4]thiadiazole derivatives as potent staphylococcal biofilm inhibitors” (Eur J Med Chem, 2019)
# Tested on: Staphylococcus aureus
# Test: Antimicrobial activity against Staphylococcus aureus ATCC 25923 assessed as growth inhibition of planktonic forms incubated for 24 hrs
# Format: organism-based
# Details: in vitro
# In short: (§1)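 Broth microdilution in tryptic soy broth. Two-fold series 100 to 0.75 μg/mL made from a 1 mg/mL stock in 0.9% NaCl. Inoculum ~10⁶ cfu/mL taken from a 24 h culture, 37 °C 24 h.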
row,SMILES,MIC
1,Br.COc1cccc(-c2cn3nc(-c4cn(C)c5ccc(Br)cc45)sc3n2)c1,> 100 µg/mL
2,Cn1cc(-c2nn3cc(-c4ccc(C(F)(F)F)cc4)nc3s2)c2cc(Cl)ccc21,> 100 µg/mL
3,Br.Cn1cc(-c2nn3cc(-c4ccccc4)nc3s2)c2ccccc21,> 100 µg/mL
4,Br.Cn1cc(-c2nn3cc(-c4ccc(C(F)(F)F)cc4)nc3s2)c2cc(Br)ccc21,> 100 µg/mL
5,Br.c1ccc(-c2cn3nc(-c4c[nH]c5ccccc45)sc3n2)cc1,> 100 µg/mL
6,Br.COc1ccc(OC)c(-c2cn3nc(-c4cn(C)c5ccccc45)sc3n2)c1,> 100 µg/mL
7,Br.O=[N+]([O-])c1ccc(-c2cn3nc(-c4c[nH]c5ccc(Cl)cc45)sc3n2)cc1,> 100 µg/mL
8,O=[N+]([O-])c1ccc(-c2cn3nc(-c4c[nH]c5ccc(Br)cc45)sc3n2)cc1,> 100 µg/mL

# Tested on: Escherichia coli
# Test: Antimicrobial activity against Escherichia coli ATCC 25922 assessed as growth inhibition of planktonic forms incubated for 24 hrs
# Format: organism-based
# Details: in vitro
# In short: as §1
row,SMILES,MIC
1,Br.COc1cccc(-c2cn3nc(-c4cn(C)c5ccc(Br)cc45)sc3n2)c1,> 100 µg/mL
2,Cn1cc(-c2nn3cc(-c4ccc(C(F)(F)F)cc4)nc3s2)c2cc(Cl)ccc21,> 100 µg/mL
3,Br.Cn1cc(-c2nn3cc(-c4ccccc4)nc3s2)c2ccccc21,> 100 µg/mL
4,Br.Cn1cc(-c2nn3cc(-c4ccc(C(F)(F)F)cc4)nc3s2)c2cc(Br)ccc21,> 100 µg/mL
5,Br.c1ccc(-c2cn3nc(-c4c[nH]c5ccccc45)sc3n2)cc1,> 100 µg/mL
6,Br.COc1ccc(OC)c(-c2cn3nc(-c4cn(C)c5ccccc45)sc3n2)c1,> 100 µg/mL
7,Br.O=[N+]([O-])c1ccc(-c2cn3nc(-c4c[nH]c5ccc(Cl)cc45)sc3n2)cc1,> 100 µg/mL
8,O=[N+]([O-])c1ccc(-c2cn3nc(-c4c[nH]c5ccc(Br)cc45)sc3n2)cc1,> 100 µg/mL

# Tested on: Pseudomonas aeruginosa
# Test: Antimicrobial activity against Pseudomonas aeruginosa ATCC 15442 assessed as growth inhibition of planktonic forms incubated for 24 hrs
# Format: organism-based
# Details: in vitro
# In short: as §1
row,SMILES,MIC
1,Br.COc1cccc(-c2cn3nc(-c4cn(C)c5ccc(Br)cc45)sc3n2)c1,> 100 µg/mL
2,Cn1cc(-c2nn3cc(-c4ccc(C(F)(F)F)cc4)nc3s2)c2cc(Cl)ccc21,> 100 µg/mL
3,Br.Cn1cc(-c2nn3cc(-c4ccccc4)nc3s2)c2ccccc21,> 100 µg/mL
4,Br.Cn1cc(-c2nn3cc(-c4ccc(C(F)(F)F)cc4)nc3s2)c2cc(Br)ccc21,> 100 µg/mL
5,Br.c1ccc(-c2cn3nc(-c4c[nH]c5ccccc45)sc3n2)cc1,> 100 µg/mL
6,Br.COc1ccc(OC)c(-c2cn3nc(-c4cn(C)c5ccccc45)sc3n2)c1,> 100 µg/mL
7,Br.O=[N+]([O-])c1ccc(-c2cn3nc(-c4c[nH]c5ccc(Cl)cc45)sc3n2)cc1,> 100 µg/mL
8,O=[N+]([O-])c1ccc(-c2cn3nc(-c4c[nH]c5ccc(Br)cc45)sc3n2)cc1,> 100 µg/mL

# Tested on: Staphylococcus epidermidis
# Test: Antibiofilm activity against Staphylococcus epidermidis ATCC 12228 incubated for 24 hrs by crystal violet-staining based assay
# Format: functional
# Details: not given
# In short: (§2)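 Biofilm prevention: 0.5 McFarland inoculum (2.5 µL) in 100 µL TSB with 2% w/v glucose, compound present from the start over 100–0.1 µg/mL, 37 °C 24 h. Washed with PBS, stained 0.1% w/v crystal violet 30 min, eluted with 33% v/v acetic acid, read at 570 nm. BIC50 (50% inhibition versus untreated control) derived by linear regression; triplicate, repeated at least twice.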
SMILES,MBIC50,inhibition
Br.COc1cccc(-c2cn3nc(-c4cn(C)c5ccc(Br)cc45)sc3n2)c1,63.8 µM,Dose-dependent effect
Br.Cn1cc(-c2nn3cc(-c4ccccc4)nc3s2)c2ccccc21,47.9 µM,Dose-dependent effect
Br.c1ccc(-c2cn3nc(-c4c[nH]c5ccccc45)sc3n2)cc1,59.1 µM,Dose-dependent effect
Br.COc1ccc(OC)c(-c2cn3nc(-c4cn(C)c5ccccc45)sc3n2)c1,25 µM,Dose-dependent effect
Br.O=[N+]([O-])c1ccc(-c2cn3nc(-c4c[nH]c5ccc(Cl)cc45)sc3n2)cc1,28.5 µM,Dose-dependent effect
O=[N+]([O-])c1ccc(-c2cn3nc(-c4c[nH]c5ccc(Br)cc45)sc3n2)cc1,19.1 µM,Dose-dependent effect

# Tested on: Staphylococcus aureus
# Test: Antibiofilm activity against Staphylococcus aureus ATCC 25923 incubated for 24 hrs by crystal violet-staining based assay
# Format: functional
# Details: not given
# In short: as §2
SMILES,MBIC50,inhibition
Br.COc1cccc(-c2cn3nc(-c4cn(C)c5ccc(Br)cc45)sc3n2)c1,16 µM,Dose-dependent effect
Br.Cn1cc(-c2nn3cc(-c4ccccc4)nc3s2)c2ccccc21,23 µM,Dose-dependent effect
Br.c1ccc(-c2cn3nc(-c4c[nH]c5ccccc45)sc3n2)cc1,35.9 µM,Dose-dependent effect
Br.COc1ccc(OC)c(-c2cn3nc(-c4cn(C)c5ccccc45)sc3n2)c1,24.3 µM,Dose-dependent effect
Br.O=[N+]([O-])c1ccc(-c2cn3nc(-c4c[nH]c5ccc(Cl)cc45)sc3n2)cc1,55.3 µM,Dose-dependent effect
O=[N+]([O-])c1ccc(-c2cn3nc(-c4c[nH]c5ccc(Br)cc45)sc3n2)cc1,23.9 µM,Dose-dependent effect

# Tested on: Escherichia coli
# Test: Antibiofilm activity against Escherichia coli ATCC 25922 assessed as inhibition of biofilm formation at 100 ug/ml incubated for 24 hrs by crystal violet-staining based assay
# Format: functional
# Details: ATCC 25922, 24 h
row,SMILES,inhibition at 100 µg/mL
1,Br.COc1cccc(-c2cn3nc(-c4cn(C)c5ccc(Br)cc45)sc3n2)c1,< 15%
2,Br.Cn1cc(-c2nn3cc(-c4ccccc4)nc3s2)c2ccccc21,< 15%
3,Br.c1ccc(-c2cn3nc(-c4c[nH]c5ccccc45)sc3n2)cc1,< 15%
4,Br.COc1ccc(OC)c(-c2cn3nc(-c4cn(C)c5ccccc45)sc3n2)c1,< 15%
5,Br.O=[N+]([O-])c1ccc(-c2cn3nc(-c4c[nH]c5ccc(Cl)cc45)sc3n2)cc1,< 15%
6,O=[N+]([O-])c1ccc(-c2cn3nc(-c4c[nH]c5ccc(Br)cc45)sc3n2)cc1,< 15%

# Tested on: Staphylococcus epidermidis
# Test: Antimicrobial activity against Staphylococcus epidermidis ATCC 12228 assessed as growth inhibition of planktonic forms incubated for 24 hrs
# Format: organism-based
# Details: in vitro
# In short: as §1
row,SMILES,MIC
1,Br.COc1cccc(-c2cn3nc(-c4cn(C)c5ccc(Br)cc45)sc3n2)c1,> 100 µg/mL
2,Cn1cc(-c2nn3cc(-c4ccc(C(F)(F)F)cc4)nc3s2)c2cc(Cl)ccc21,> 100 µg/mL
3,Br.Cn1cc(-c2nn3cc(-c4ccccc4)nc3s2)c2ccccc21,> 100 µg/mL
4,Br.Cn1cc(-c2nn3cc(-c4ccc(C(F)(F)F)cc4)nc3s2)c2cc(Br)ccc21,> 100 µg/mL
5,Br.c1ccc(-c2cn3nc(-c4c[nH]c5ccccc45)sc3n2)cc1,> 100 µg/mL
6,Br.COc1ccc(OC)c(-c2cn3nc(-c4cn(C)c5ccccc45)sc3n2)c1,> 100 µg/mL
7,Br.O=[N+]([O-])c1ccc(-c2cn3nc(-c4c[nH]c5ccc(Cl)cc45)sc3n2)cc1,> 100 µg/mL
8,O=[N+]([O-])c1ccc(-c2cn3nc(-c4c[nH]c5ccc(Br)cc45)sc3n2)cc1,> 100 µg/mL

# Tested on: Staphylococcus aureus
# Test: Antimicrobial activity against Staphylococcus aureus ATCC 6538 assessed as growth inhibition of planktonic forms incubated for 24 hrs
# Format: organism-based
# Details: in vitro
# In short: as §1
row,SMILES,MIC
1,Br.COc1cccc(-c2cn3nc(-c4cn(C)c5ccc(Br)cc45)sc3n2)c1,> 100 µg/mL
2,Cn1cc(-c2nn3cc(-c4ccc(C(F)(F)F)cc4)nc3s2)c2cc(Cl)ccc21,> 100 µg/mL
3,Br.Cn1cc(-c2nn3cc(-c4ccccc4)nc3s2)c2ccccc21,> 100 µg/mL
4,Br.Cn1cc(-c2nn3cc(-c4ccc(C(F)(F)F)cc4)nc3s2)c2cc(Br)ccc21,> 100 µg/mL
5,Br.c1ccc(-c2cn3nc(-c4c[nH]c5ccccc45)sc3n2)cc1,> 100 µg/mL
6,Br.COc1ccc(OC)c(-c2cn3nc(-c4cn(C)c5ccccc45)sc3n2)c1,> 100 µg/mL
7,Br.O=[N+]([O-])c1ccc(-c2cn3nc(-c4c[nH]c5ccc(Cl)cc45)sc3n2)cc1,> 100 µg/mL
8,O=[N+]([O-])c1ccc(-c2cn3nc(-c4c[nH]c5ccc(Br)cc45)sc3n2)cc1,> 100 µg/mL

# Tested on: Staphylococcus aureus
# Test: Antibiofilm activity against Staphylococcus aureus ATCC 6538 incubated for 24 hrs by crystal violet-staining based assay
# Format: functional
# Details: not given
# In short: as §2
SMILES,MBIC50,inhibition
Br.COc1cccc(-c2cn3nc(-c4cn(C)c5ccc(Br)cc45)sc3n2)c1,12.4 µM,Dose-dependent effect
Br.Cn1cc(-c2nn3cc(-c4ccccc4)nc3s2)c2ccccc21,18.9 µM,Dose-dependent effect
Br.c1ccc(-c2cn3nc(-c4c[nH]c5ccccc45)sc3n2)cc1,46.5 µM,Dose-dependent effect
Br.COc1ccc(OC)c(-c2cn3nc(-c4cn(C)c5ccccc45)sc3n2)c1,3.6 µM,Dose-dependent effect
Br.O=[N+]([O-])c1ccc(-c2cn3nc(-c4c[nH]c5ccc(Cl)cc45)sc3n2)cc1,35.8 µM,Dose-dependent effect
O=[N+]([O-])c1ccc(-c2cn3nc(-c4c[nH]c5ccc(Br)cc45)sc3n2)cc1,27 µM,Dose-dependent effect

# Tested on: Pseudomonas aeruginosa
# Test: Antibiofilm activity against Pseudomonas aeruginosa ATCC 15442 assessed as inhibition of biofilm formation at 100 ug/ml incubated for 24 hrs by crystal violet-staining based assay
# Format: functional
# Details: ATCC 15442, 24 h
row,SMILES,inhibition at 100 µg/mL
1,Br.Cn1cc(-c2nn3cc(-c4ccccc4)nc3s2)c2ccccc21,< 15%
2,Br.c1ccc(-c2cn3nc(-c4c[nH]c5ccccc45)sc3n2)cc1,< 15%
3,Br.O=[N+]([O-])c1ccc(-c2cn3nc(-c4c[nH]c5ccc(Cl)cc45)sc3n2)cc1,< 15%

# Tested on: Pseudomonas aeruginosa
# Test: Antibiofilm activity against Pseudomonas aeruginosa ATCC 15442 incubated for 24 hrs by crystal violet-staining based assay
# Format: functional
# Details: not given
# In short: as §2
SMILES,MBIC50,inhibition
Br.COc1cccc(-c2cn3nc(-c4cn(C)c5ccc(Br)cc45)sc3n2)c1,26.3 µM,Dose-dependent effect
O=[N+]([O-])c1ccc(-c2cn3nc(-c4c[nH]c5ccc(Br)cc45)sc3n2)cc1,43.3 µM,Dose-dependent effect
